{
  "source": "ChEMBL document CHEMBL1157960",
  "about": "“10-Phenyl-[12]-cytochalasins Z7, Z8, and Z9 from the marine-derived fungus Spicaria elegans” (J Nat Prod, 2006)",
  "data": [
    {"test_system": "A549", "assay": "Cytotoxicity against human A549 cells after 72 hrs by MTT method", "format": "functional, cell-based", "conditions": "A549, 72 h", "how_it_was_run": "(§1)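 Cells kept in RPMI-1640 with 10% FBS at 37 °C under 5% CO2/95% air. Seeded at 5 × 10^4 cells/mL and held 24 h before compound was added in DMSO at various concentrations. Incubation then ran 72 h. MTT (5 mg/mL stock) was added for 4 h, formazan was dissolved in DMSO, and absorbance was read at 540 nm. Result reported as IC50.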", "units": {"IC50": "µM"}, "values": [
      {"smiles": "C=C1[C@@H](C)[C@H]2[C@H](Cc3ccccc3)NC(=O)[C@]23OC(=O)/C=C/[C@H](C)[C@H](O)[C@@H](C)C/C=C/[C@H]3[C@@H]1O", "IC50": 8.8},
      {"smiles": "CC1=C(C)[C@H]2[C@H](Cc3ccccc3)NC(=O)[C@]23OC(=O)/C=C/[C@H](C)[C@H](O)[C@@H](C)C/C=C/[C@H]3[C@@H]1O", "IC50": 21},
      {"smiles": "C[C@H]1C/C=C/[C@H]2[C@@H]3O[C@]3(C)[C@@H](C)[C@H]3[C@H](Cc4ccccc4)NC(=O)[C@]32OC(=O)O/C=C/[C@@](C)(O)C1=O", "note": "[CYTOCHALASIN E]", "IC50": 0.0062},
      {"smiles": "CC1=C(C)[C@H]2[C@H](Cc3ccccc3)NC(=O)[C@]23OC(=O)O/C=C/[C@@](C)(O)C(=O)[C@@H](C)C/C=C/[C@H]3[C@@H]1O", "note": "[CYTOCHALASIN K]", "IC50": 8.4},
      {"smiles": "CC1=C(C)[C@H]2[C@H](Cc3ccccc3)NC(=O)[C@]23OC(=O)/C=C/[C@@](C)(O)C[C@@H](C)C/C=C/[C@H]3[C@@H]1O", "note": "[CYTOCHALASIN Z9]", "IC50": 8.7}
    ]},
    {"test_system": "P388", "assay": "Cytotoxicity against mouse P388 cells after 72 hrs by MTT method", "format": "functional, cell-based", "conditions": "P388, 72 h", "how_it_was_run": "as §1", "units": {"IC50": "µM"}, "values": [
      {"smiles": "C=C1[C@@H](C)[C@H]2[C@H](Cc3ccccc3)NC(=O)[C@]23OC(=O)/C=C/[C@H](C)[C@H](O)[C@@H](C)C/C=C/[C@H]3[C@@H]1O", "IC50": 75},
      {"smiles": "CC1=C(C)[C@H]2[C@H](Cc3ccccc3)NC(=O)[C@]23OC(=O)/C=C/[C@H](C)[C@H](O)[C@@H](C)C/C=C/[C@H]3[C@@H]1O", "IC50": 56},
      {"smiles": "C[C@H]1C/C=C/[C@H]2[C@@H]3O[C@]3(C)[C@@H](C)[C@H]3[C@H](Cc4ccccc4)NC(=O)[C@]32OC(=O)O/C=C/[C@@](C)(O)C1=O", "note": "[CYTOCHALASIN E]", "IC50": 0.093},
      {"smiles": "CC1=C(C)[C@H]2[C@H](Cc3ccccc3)NC(=O)[C@]23OC(=O)O/C=C/[C@@](C)(O)C(=O)[C@@H](C)C/C=C/[C@H]3[C@@H]1O", "note": "[CYTOCHALASIN K]", "IC50": 89},
      {"smiles": "CC1=C(C)[C@H]2[C@H](Cc3ccccc3)NC(=O)[C@]23OC(=O)/C=C/[C@@](C)(O)C[C@@H](C)C/C=C/[C@H]3[C@@H]1O", "note": "[CYTOCHALASIN Z9]", "IC50": 99}
    ]}
  ]
}
